High-throughput results from PubChem.
HNF4A DNA FP – change in binding of human HNF4A to DNA, primary screen, biochemical, fluorescence polarization, FITC-DNA. actives 0.3% (n = 360,000). 1 h. AID 1224865, 2016. activity change, % at 10 µM. Hepatocyte nuclear factor 4-alpha (Homo sapiens), P41235; in the data active = activity change above about 30%, passing the limit was not always enough
Target sequence (P41235 whole entry, looked up): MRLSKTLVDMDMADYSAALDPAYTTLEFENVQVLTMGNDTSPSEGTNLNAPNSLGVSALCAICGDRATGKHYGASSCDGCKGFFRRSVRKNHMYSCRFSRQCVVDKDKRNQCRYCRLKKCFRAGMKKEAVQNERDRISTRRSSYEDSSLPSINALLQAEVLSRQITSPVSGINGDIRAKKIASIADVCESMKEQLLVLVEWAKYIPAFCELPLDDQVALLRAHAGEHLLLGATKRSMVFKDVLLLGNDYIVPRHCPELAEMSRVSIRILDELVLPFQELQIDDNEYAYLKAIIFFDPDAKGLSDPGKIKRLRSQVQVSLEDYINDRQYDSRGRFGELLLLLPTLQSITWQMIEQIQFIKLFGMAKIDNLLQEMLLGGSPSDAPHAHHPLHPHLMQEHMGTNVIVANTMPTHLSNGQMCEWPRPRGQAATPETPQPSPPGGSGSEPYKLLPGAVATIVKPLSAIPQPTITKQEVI
CSN deneddyl inh – inhibitors of CSN-mediated cullin deneddylation, primary screen, biochemical, fluorescence polarization, uHTS; COP9 signalosome complex subunit 5 (Homo sapiens), Q92905; Purified CSN, SCF-Nedd8-OG deneddylation; inhibition, % at 12.5 µM; actives 0.38% (n = 360,000);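 active = pattern-corrected inhibition above about 35%, with an unprinted fluorescence ratio check between 0.5 and 1.5, limit read from the data, passing the limit was not always enough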;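 note: 0% = enzyme with substrate and 100% = substrate without enzyme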
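Test system: Human Csn5 produced in HEK293T cells | Compound: 12.5 µM single point | Times: 90 min, room temperature | Signal: Fluorescence polarization readout | Read-out basis: % inhibition of substrate cleavage by Csn5 | Controls: no-enzyme wells high, enzyme-with-substrate wells low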
Tb MetRS inh – T. brucei MetRS inhibitors, primary screen, biochemical, luminescence | purified T. brucei MetRS, ATP depletion, Kinase-Glo luminescence | actives 0.4% (n = 360,000) | inhibition, % at 11.9 µM | methionyl-tRNA synthetase (Trypanosoma brucei brucei);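 active = inhibition above a per-plate cutoff of the control wells' mean inhibition plus 3 SD, cut at about 5.5% in these data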;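 note: 0% = DMSO wells median and 100% = median of wells with control inhibitor compound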
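technique = Kinase-Glo luminescence, ATP depletion format | system = purified MetRS (methionyl-tRNA synthetase) enzyme from Trypanosoma brucei | timing = 15 min preincubation, 2 h reaction, all 25 °C | evaluation = percent inhibition versus plate control medians | dosing = single dose, 11.9 µM final nominal, 0.9% final DMSO | also added = substrates ATP, L-methionine and bulk Escherichia coli tRNA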
IDE act – human IDE activators in live cells, primary screen, fluorescence polarization, HEK cells, FAbeta-B substrate | actives 0.073% (n = 340,000) | AID 493087, 2011 | FAbeta-B cleavage; 0% vehicle, 100% cell-free pure enzyme wells | Insulin-degrading enzyme (Homo sapiens), P14735 | activation, % at 5.96 µM;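 active = activation above the mean of all tested compounds plus 3 SD, set per screening campaign, cut at about 17% in these data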
TPT1 inh – Candida albicans TPT1 enzyme inhibitors, primary screen, biochemical, fluorescence polarization; tRNA 2'-phosphotransferase TPT1 (Candida albicans SC5314); actives 0.81% (n = 300,000); recombinant caTPT1, FP RNA substrate dephosphorylation; inhibition, % at 5 µM;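 active = inhibition above the mean of all tested compounds plus 3 SD, set per screening campaign, cut at about 24% in these data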;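 note: plate controls were DMSO alone for no effect and ferristatin control at 100 nM for full effect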
IDE cell inh – human IDE inhibitors in live cells, primary screen, fluorescence polarization, HEK cells, FAbetaB substrate. Insulin-degrading enzyme (Homo sapiens), P14735. FAbetaB cleavage. inhibition, % at 5.59 µM. actives 0.41% (n = 320,000). AID 434962, 2010;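 active = percent inhibition above the average of all tested compounds plus 3 SD, set per screening campaign, cut at about 16% in these data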;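 note: IDE supplied by intact live HEK cells; FP after avidin binding of uncleaved biotin substrate so inhibition keeps polarization high; 0% = DMSO wells and 100% = 60 µM reference IDE inhibitor Ii1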
* marks the source's active call; other numbers are inactive results; · = no result shown. Compounds with a hit are over-represented: about 1.7% of the library has one in this group of screens.

SMILES | HNF4A DNA FP | CSN deneddyl inh | Tb MetRS inh | IDE act | TPT1 inh | IDE cell inh
C=CCNc1nc(NCc2ccccc2)c(C#N)c2c1CN(C)CC2 | -8 | 1 | 0 | 2 | -5 | 3
O=C(NCCO)C(=O)NCC1OCCCN1S(=O)(=O)c1cc(F)ccc1F (stereo not given) | 0 | -2 | 0 | 0 | -2 | 0
C#CCOCCOCCOCCNc1nc(N2CCN(C(=O)CCCCCCCCCCNC(=O)[C@H](CCCCN)n3cc(CCCC(=O)O)nn3)CC2)nc(N2CCN(C(=O)CCCCCCCCCCNC(=O)[C@H](CCCN=C(N)N)n3cc(C[C@@H](C)CC)nn3)CC2)n1 | 29 | 6 | 0 | 26* | 2 | 5
O=C1OC(c2ccc(F)cc2)=C/C1=C\c1ccc([N+](=O)[O-])o1 | · | · | · | · | 44* | 6
C[C@@H]1CN([C@@H](C)CO)C(=O)CCCn2nncc2CO[C@@H]1CN(C)S(=O)(=O)c1ccc2c(c1)OCCCO2 | 1 | 4 | -1 | · | · | ·
CN1c2ccccc2C(C)(C)C12C=Cc1cc(O)ccc1O2 (stereo not given) | 35* | 26 | -1 | 2 | 13 | -3
CC(=O)N1CCC(=O)Nc2ccc([N+](=O)[O-])cc21 | 4 | 9 | 0 | 20* | -3 | 9
CN1C(=S)N(c2cccnc2)C(=O)/C1=C\c1ccc(C(C)(C)C)cc1 | 4 | 7 | -1 | 1 | 0 | -4
O=[N+]([O-])c1cccc(/C=N\N2CCN(Cc3ccccc3Cl)CC2)c1 | 42* | -6 | 0 | 4 | 4 | 2
CN1CCc2c(sc(/N=C/c3c[nH]c4ccccc34)c2C(N)=O)C1 | 32 | 115* | 0 | · | 2 | -2
CC1CCCN(CCOCCOc2ccc(Cl)cc2Br)C1 (stereo not given) | 0 | -4 | 3 | -2 | 0 | -1
CN1CCN(c2ccc(CNC(=O)c3ccc4c(c3)OCCO4)cc2)CC1 | 0 | 36* | -1 | 4 | -6 | 0
C#CCOCCOCCOCCNc1nc(N2CCN(C(=O)CCCCCCCCCCNC(=O)Cn3cc(CCCCCN)nn3)CC2)nc(N2CCN(C(=O)CCCCCCCCCCNC(=O)[C@H]([C@@H](C)CC)n3cc(CCCCCN)nn3)CC2)n1 | 52* | 64* | 0 | 25* | 0 | -2
CC(C)(C)OC(=O)NN1CC(=O)N2[C@@H](Cc3c([nH]c4ccccc34)C2(C)C)C1=O | 0 | 2 | 0 | -2 | -4 | 3
O=C(O)c1ccccc1NC(=O)C1CCN(S(=O)(=O)c2cccc3nsnc23)CC1 | 1 | 1 | 0 | 32* | 2 | -22
Cc1c(CCC(=O)O)c(=O)n2c([nH]c3ccccc32)c1C#N | -2 | 11 | 1 | 0 | -2 | 5
CCOCCCNC(=O)C(c1ccc(OC)cc1)N(Cc1cccs1)C(=O)c1ccccc1O (stereo not given) | -4 | 0 | -1 | 6 | -4 | -3
CC1C/C(=C/c2ccncc2)C(=O)/C(=C/c2ccncc2)C1 (stereo not given) | 0 | 18 | 0 | -1 | 3 | 3
Cc1ccc2c(c1)N(Cc1cccc(C#N)c1)C=NS2(=O)=O | -2 | 100* | 0 | 1 | -2 | 2
CCOc1ccc(-n2c(SCC(=O)N3CCc4ccccc43)nnc2-c2c[nH]c3ccccc23)cc1 | 38* | 141* | 1 | 13 | 0 | -1
CC(=O)N1CCN(c2ccc(C(N)=O)cc2[N+](=O)[O-])CC1 | 3 | 2 | 0 | 10 | 0 | 2
Cc1ccc(NC(=O)CSc2nnc(CNC(=O)c3ccco3)n2C)cc1C | -2 | 43* | 0 | 0 | -1 | 4
O=C(/C=C/c1ccc(Cl)cc1Cl)NCc1ccncc1 | 3 | 3 | 8.9* | -3 | 3 | 2
CC1(C(=O)Nc2cccc(-n3cnnn3)c2)Cc2ccccc2C(=O)O1 (stereo not given) | 4 | 101* | 1 | 0 | · | 2
CCOC(=O)C(CC)c1cc2n(c(=O)c1C#N)CCC21OCCO1 (stereo not given) | 4 | -1 | 0 | · | · | ·
SMILES | HNF4A DNA FP | CSN deneddyl inh | Tb MetRS inh | IDE act | TPT1 inh | IDE cell inh
O=C1c2ccccc2C(Nc2ccc3nc(-c4cccnc4)[nH]c3c2)N1Cc1ccco1 (stereo not given) | -1 | -2 | 0 | 18* | -7 | -9
CCCc1c(C)[nH]c2ccc(C(=O)O)cc2c1=S | -68 | 48* | 1 | 1 | · | ·
C(=N\Nc1ccccc1)/c1nc2ccccc2s1 | 0 | -4 | 0 | 1 | 4 | -7
CCCC(=O)Nc1ccc2nc(SCC(=O)N3CCCC3)sc2c1 | -1 | 4 | 0 | -9 | 0 | 1
CC(=O)NO | -3 | -4 | 0 | · | -5 | 6
CN1CCN(C(=O)c2cnc(Cc3c[nH]c4ccccc34)c(I)c2)CC1 | 7 | 62* | 0 | · | · | ·
Cc1ccccc1-c1cc2nc(Oc3ccc4c(c3)OCO4)n(C)c(=O)c2s1 | 0 | 0 | 0 | · | · | ·
CCOC(=O)c1sc(Nc2ccc(Br)cc2)nc1C | 3 | 5 | 0 | -13 | 3 | 1
Cc1ccc(S(=O)(=O)CCC(=O)OC(C)C(=O)N2CCc3ccccc32)cc1 (stereo not given) | 4 | 40* | 0 | -2 | 0 | -2
CCOC(=O)C1=C(c2ccccc2)NC(=O)NC1c1ccc(OC)cc1 (stereo not given) | -4 | 107* | 0 | 2 | -2 | 0
CCOc1ccc(C(=O)CC(C(=O)O)N2CCCCC2)cc1 (stereo not given) | 3 | -2 | 0 | 1 | · | 2
CCc1cccc(Nc2cnn(C34C[C@@H]5C[C@@H](CC(CC(=O)O)(C5)C3)C4)c(=O)c2Cl)c1 | 0 | 1 | -1 | -22 | 2 | 21*
O=C(COc1cc(F)ccc1[N+](=O)[O-])Nc1cccc(S(=O)(=O)NC2=NCCC2)c1 | 1 | -8 | 0 | -2 | · | -2
COC(=O)C1CN(Cc2ccccc2)C(=O)C1=O (stereo not given) | -2 | 4 | 0 | 2 | · | ·
COC(=O)c1ccccc1-c1ccc(/C=N/NC(=O)c2cc3ccccc3o2)o1 | 1 | -4 | 1 | -3 | -2 | 5
NC(=O)c1c(NC(=O)CSc2nnc(-c3ccco3)n2-c2ccccc2)sc2c1CCC2 | -13 | 36* | -1 | 3 | 13 | -2
COc1cc(-c2cc(-c3ccc(F)cc3)nc(N)c2C#N)ccc1O | 83* | -8 | 1 | 3 | -1 | 3
Cc1nn(-c2ccccc2)c(Cl)c1CN(C(=O)CCl)c1cccc2ccccc12 | 4 | 5 | 0 | -1 | 9 | 3
